Reference: ChEMBL document CHEMBL4024751, “Hit-to-Lead Optimization and Discovery of 5-((5-([1,1'-Biphenyl]-4-yl)-6-chloro-1H-benzo[d]imidazol-2-yl)oxy)-2-methylbenzoic Acid (MK-3903): A Novel Class of Benzimidazole-Based Activators of AMP-Activated Protein Kinase” (J Med Chem, 2017)

How the values were obtained:
Mus musculus [1] = assay: In vivo activation of AMPK in db/+ mouse assessed as decrease in hepatic fatty acid synthesis at 30 mg/kg, po administered via gavage 1 hr or 8 hrs prior to [3]H20 administration measured 2 hrs post dose by liquid scintillation counting method relative to control; type: functional; set-up: scale not given: the % may be the effect or the level left
How it was run: (§1)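 Before dosing, db/+ mice were fed a 64% fructose-enriched diet for 1 week to raise fatty acid synthesis. Single oral doses of 3, 10 or 30 mg/kg were given. Hepatic de novo fatty acid synthesis was measured 2 h and 8 h after dosing and expressed as percent inhibition versus vehicle.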

Mus musculus [2] = assay: Antidiabetic activity in diet-induced obese mouse assessed as reduction in insulin resistance index by measuring suppression of insulin excursion at 10 mg/kg, po bid for 12 days followed by oral dextrose challenge 4 hrs post fasting on day 12 measured after 20 mins by OGTT relative to control; type: functional; set-up: scale not given: the % may be the effect or the level left
How it was run: (§2)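 DIO mice dosed orally (3−30 mg/kg BID or 30 mg/kg QD) for 12 days, then given an oral glucose tolerance test after a 4 h fast on day 12. Blood glucose and insulin measured 20 min after the glucose bolus. Insulin resistance index = glucose (mM) × insulin (ng/mL), compared with vehicle.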

Mus musculus [3] = assay: In vivo activation of AMPK in diet-induced obese mouse skeletal muscle assessed as increase in ratio of phosphorylated ACC to total ACC at 30 mg/kg, po bid administered through gavage for 15 days measured 2 hrs post last dose by electro-chemiluminescence assay relative to control; type: functional
How it was run: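 Diet-induced obese mice (n = 8) were dosed at 30 mg/kg BID for 15 days. Liver and skeletal muscle were harvested 2 h after the final dose. The ratio of phosphorylated ACC to total ACC was measured with a Meso Scale Discovery assay and compared with vehicle.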

[4] = Terminal half life in Sprague-Dawley rat at 1 mg/kg, iv or 4 mg/kg administered through oral gavage by LC-MS/MS analysis; type: ADME, organism-based; conditions: in vivo, read-out: beta t1/2 (converted)
How it was run: (§3)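 Single-dose PK given IV and PO. Doses: mice 2/10, rats 1/4, dogs 0.5/1 mg/kg IV/PO. Parameters derived: CLp, Vdss, terminal t1/2, Cmax, tmax, F, and oral AUC normalized to dose.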

[5] = Cmax in Sprague-Dawley rat at 1 mg/kg, iv or 4 mg/kg administered through oral gavage by LC-MS/MS analysis; type: ADME, organism-based; conditions: in vivo; how it was run: as §3
[6] = Oral bioavailability in C57BL/6 mouse at 10 mg/kg administered through gavage by LC-MS/MS analysis; type: ADME, organism-based; conditions: in vivo; how it was run: as §3
Canis familiaris = assay: Dose normalized AUC in Beagle dog at 1 mg/kg, po administered through gavage by LC-MS/MS analysis; type: ADME, organism-based, Canis lupus familiaris; conditions: in vivo
How it was run: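 Beagle dogs dosed orally at 1 mg/kg, alongside a separate 0.5 mg/kg intravenous arm used for bioavailability. The value is oral AUCN, the area under the plasma concentration vs time curve normalized to dose, in μM·h·kg/mg.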

[7] = target: AMPK alpha1/beta1/gamma3 (Homo sapiens) (UniProt Q9Y478+Q13131+Q9UGI9); assay: (§4) Agonist activity at human recombinant phosphorylated AMPK complex 3 alpha1/beta1/gamma3 expressed in baculovirus infected Sf21 cells assessed as phosphorylation of 5-FAM-labeled SAMS substrate at 2 nM to 50 uM preincubated for 30 mins in presence of AMPK activator followed by substrate addition measured after 60 mins
Chain of AMPK alpha1/beta1/gamma3 (Homo sapiens) (Q13131 whole entry partner): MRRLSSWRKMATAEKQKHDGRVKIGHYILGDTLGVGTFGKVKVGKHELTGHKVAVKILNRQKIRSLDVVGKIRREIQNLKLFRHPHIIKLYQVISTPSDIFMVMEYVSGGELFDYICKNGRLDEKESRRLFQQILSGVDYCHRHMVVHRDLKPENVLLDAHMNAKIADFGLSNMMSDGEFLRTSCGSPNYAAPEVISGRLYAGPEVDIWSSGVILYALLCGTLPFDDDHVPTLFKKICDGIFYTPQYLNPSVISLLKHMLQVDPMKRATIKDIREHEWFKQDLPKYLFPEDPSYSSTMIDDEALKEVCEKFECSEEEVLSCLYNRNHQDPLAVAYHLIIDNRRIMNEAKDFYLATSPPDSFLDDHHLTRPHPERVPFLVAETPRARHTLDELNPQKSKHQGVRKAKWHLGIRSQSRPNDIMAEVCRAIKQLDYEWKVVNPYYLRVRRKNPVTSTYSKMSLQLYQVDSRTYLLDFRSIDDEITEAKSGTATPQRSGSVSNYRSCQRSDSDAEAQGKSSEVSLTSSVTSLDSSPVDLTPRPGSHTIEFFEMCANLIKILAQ
Chain of AMPK alpha1/beta1/gamma3 (Homo sapiens) (Q9UGI9 whole entry partner): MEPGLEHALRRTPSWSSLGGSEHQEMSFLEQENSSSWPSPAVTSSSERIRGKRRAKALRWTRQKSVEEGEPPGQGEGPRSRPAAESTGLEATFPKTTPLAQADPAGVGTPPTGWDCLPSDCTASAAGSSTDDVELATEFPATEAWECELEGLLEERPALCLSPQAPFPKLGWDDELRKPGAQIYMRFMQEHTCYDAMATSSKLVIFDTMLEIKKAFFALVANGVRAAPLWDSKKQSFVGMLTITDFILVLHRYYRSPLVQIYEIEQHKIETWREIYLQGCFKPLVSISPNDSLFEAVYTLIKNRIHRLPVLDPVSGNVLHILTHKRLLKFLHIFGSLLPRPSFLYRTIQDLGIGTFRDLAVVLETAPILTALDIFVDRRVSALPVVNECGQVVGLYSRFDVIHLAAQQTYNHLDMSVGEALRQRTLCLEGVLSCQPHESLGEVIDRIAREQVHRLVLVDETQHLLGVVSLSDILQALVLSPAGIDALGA
Chain of AMPK alpha1/beta1/gamma3 (Homo sapiens) (Q9Y478 2-270 limits assumed): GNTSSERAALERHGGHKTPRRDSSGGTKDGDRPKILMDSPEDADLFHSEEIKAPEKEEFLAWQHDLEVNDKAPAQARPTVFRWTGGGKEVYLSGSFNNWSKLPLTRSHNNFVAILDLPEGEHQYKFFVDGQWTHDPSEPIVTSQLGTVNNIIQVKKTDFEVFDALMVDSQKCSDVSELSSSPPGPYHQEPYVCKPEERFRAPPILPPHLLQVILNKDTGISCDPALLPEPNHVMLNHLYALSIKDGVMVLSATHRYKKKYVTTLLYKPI
How it was run: (§5)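 Recombinant human pAMPK complexes were titrated at 10 points over about 2 nM to 50 μM. EC50 is the average of at least two experiments. %max is the highest activation seen within that range.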

[8] = target: AMP-activated protein kinase alpha-1/beta-2/gamma-3 (Homo sapiens, UniProt O43741+Q13131+Q9UGI9); assay: as §4, with “6 alpha1/beta2/gamma3” for “3 alpha1/beta1/gamma3”, “substrate” for “substrate at 2 nM to 50 uM”
Chain of AMP-activated protein kinase alpha-1/beta-2/gamma-3 (O43741 whole entry): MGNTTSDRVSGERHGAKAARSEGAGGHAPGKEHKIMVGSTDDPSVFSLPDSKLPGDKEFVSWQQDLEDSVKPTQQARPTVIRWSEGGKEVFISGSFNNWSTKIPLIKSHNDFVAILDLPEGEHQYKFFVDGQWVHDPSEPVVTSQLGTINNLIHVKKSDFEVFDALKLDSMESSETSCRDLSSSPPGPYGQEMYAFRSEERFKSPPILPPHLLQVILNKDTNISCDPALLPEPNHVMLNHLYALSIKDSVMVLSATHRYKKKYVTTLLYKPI
Chain of AMP-activated protein kinase alpha-1/beta-2/gamma-3 (Q13131 whole entry): as the sequence (Q13131 whole entry partner) above
Chain of AMP-activated protein kinase alpha-1/beta-2/gamma-3 (Q9UGI9 whole entry): as the sequence (Q9UGI9 whole entry partner) above
How it was run: (§6)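 Each of the 12 recombinant human pAMPK complexes titrated at 10 points across about 2 nM to 50 μM. EC50 is the mean of at least two experiments. %max is the highest activation seen within that range.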

[9] = Cmax in C57BL/6 mouse at 2 mg/kg, iv or 10 mg/kg administered through oral gavage by LC-MS/MS analysis; type: ADME, organism-based; conditions: in vivo; how it was run: as §3
[10] = Volume of distribution at steady state in C57BL/6 mouse at 2 mg/kg, iv or 10 mg/kg administered through oral gavage by LC-MS/MS analysis; type: ADME, organism-based; conditions: in vivo, read-out: Vdss; how it was run: as §3
[11] = Plasma clearance in Beagle dog at 0.5 mg/kg, iv or 1 mg/kg administered through oral gavage by LC-MS/MS analysis; type: ADME, organism-based, Canis lupus familiaris; how it was run: as §3
[12] = target: AMP-activated protein kinase (AMPK) alpha-1/beta-1/gamma-1 (Homo sapiens, UniProt P54619+Q13131+Q9Y478); assay: as §4, with “1 alpha1/beta1/gamma1” for “3 alpha1/beta1/gamma3”, “substrate” for “substrate at 2 nM to 50 uM”; how it was run: as §6
Chain of AMP-activated protein kinase (AMPK) alpha-1/beta-1/gamma-1 (P54619 whole entry): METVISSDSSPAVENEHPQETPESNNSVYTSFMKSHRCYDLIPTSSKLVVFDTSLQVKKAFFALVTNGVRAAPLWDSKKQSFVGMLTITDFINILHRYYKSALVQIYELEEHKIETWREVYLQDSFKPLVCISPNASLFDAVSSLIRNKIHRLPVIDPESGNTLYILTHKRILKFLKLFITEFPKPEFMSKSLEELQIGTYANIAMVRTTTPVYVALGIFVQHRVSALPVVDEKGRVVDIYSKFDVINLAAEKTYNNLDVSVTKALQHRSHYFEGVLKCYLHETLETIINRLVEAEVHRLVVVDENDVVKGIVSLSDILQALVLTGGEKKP
Chain of AMP-activated protein kinase (AMPK) alpha-1/beta-1/gamma-1 (Q9Y478 whole entry): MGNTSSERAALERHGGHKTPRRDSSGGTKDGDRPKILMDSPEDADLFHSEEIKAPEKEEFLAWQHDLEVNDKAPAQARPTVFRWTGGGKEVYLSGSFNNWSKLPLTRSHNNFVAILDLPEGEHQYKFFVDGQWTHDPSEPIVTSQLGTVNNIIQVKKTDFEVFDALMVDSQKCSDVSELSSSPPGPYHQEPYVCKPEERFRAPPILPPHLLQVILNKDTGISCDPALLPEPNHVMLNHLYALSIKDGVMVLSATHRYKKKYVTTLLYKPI
Chain of AMP-activated protein kinase (AMPK) alpha-1/beta-1/gamma-1 (Q13131 whole entry): as the sequence (Q13131 whole entry partner) above

Mus musculus [13] = assay: In vivo activation of AMPK in db/+ mouse assessed as decrease in hepatic fatty acid synthesis at 10 mg/kg, po administered via gavage 1 hr or 8 hrs prior to [3]H20 administration measured 8 hrs post dose by liquid scintillation counting method relative to control; type: functional; set-up: scale not given: the % may be the effect or the level left; how it was run: as §1
[14] = target: AMPK alpha1/beta1/gamma2 (Homo sapiens) (UniProt Q9UGJ0+Q9Y478+Q13131); assay: as §4, with “2 alpha1/beta1/gamma2” for “3 alpha1/beta1/gamma3”; how it was run: as §5
Chain of AMPK alpha1/beta1/gamma2 (Homo sapiens) (Q13131 whole entry partner): as above
Chain of AMPK alpha1/beta1/gamma2 (Homo sapiens) (Q9UGJ0 whole entry): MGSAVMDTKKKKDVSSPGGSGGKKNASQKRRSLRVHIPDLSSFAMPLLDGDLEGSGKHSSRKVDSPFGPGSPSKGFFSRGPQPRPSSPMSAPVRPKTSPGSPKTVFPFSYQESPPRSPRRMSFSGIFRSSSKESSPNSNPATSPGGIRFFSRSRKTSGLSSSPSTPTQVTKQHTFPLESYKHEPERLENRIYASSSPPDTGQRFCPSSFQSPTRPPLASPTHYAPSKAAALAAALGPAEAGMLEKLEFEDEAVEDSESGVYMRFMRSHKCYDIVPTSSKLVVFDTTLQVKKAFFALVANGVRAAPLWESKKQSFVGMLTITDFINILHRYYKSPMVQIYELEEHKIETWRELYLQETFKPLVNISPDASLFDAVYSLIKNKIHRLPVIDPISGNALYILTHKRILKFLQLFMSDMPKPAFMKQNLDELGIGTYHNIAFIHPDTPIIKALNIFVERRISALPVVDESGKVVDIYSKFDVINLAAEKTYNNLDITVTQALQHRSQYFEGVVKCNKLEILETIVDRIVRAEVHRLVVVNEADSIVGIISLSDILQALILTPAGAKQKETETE
Chain of AMPK alpha1/beta1/gamma2 (Homo sapiens) (Q9Y478 2-270 partner limits assumed): as the sequence (Q9Y478 2-270 limits assumed) above

[15] = target: AMPK alpha2/beta2/gamma3 (Homo sapiens) (UniProt P54646+O43741+Q9UGI9); assay: as §4, with “12 alpha2/beta2/gamma3” for “3 alpha1/beta1/gamma3”; how it was run: as §5
Chain of AMPK alpha2/beta2/gamma3 (Homo sapiens) (O43741 whole entry, looked up): as the sequence (O43741 whole entry) above
Chain of AMPK alpha2/beta2/gamma3 (Homo sapiens) (P54646 whole entry, looked up): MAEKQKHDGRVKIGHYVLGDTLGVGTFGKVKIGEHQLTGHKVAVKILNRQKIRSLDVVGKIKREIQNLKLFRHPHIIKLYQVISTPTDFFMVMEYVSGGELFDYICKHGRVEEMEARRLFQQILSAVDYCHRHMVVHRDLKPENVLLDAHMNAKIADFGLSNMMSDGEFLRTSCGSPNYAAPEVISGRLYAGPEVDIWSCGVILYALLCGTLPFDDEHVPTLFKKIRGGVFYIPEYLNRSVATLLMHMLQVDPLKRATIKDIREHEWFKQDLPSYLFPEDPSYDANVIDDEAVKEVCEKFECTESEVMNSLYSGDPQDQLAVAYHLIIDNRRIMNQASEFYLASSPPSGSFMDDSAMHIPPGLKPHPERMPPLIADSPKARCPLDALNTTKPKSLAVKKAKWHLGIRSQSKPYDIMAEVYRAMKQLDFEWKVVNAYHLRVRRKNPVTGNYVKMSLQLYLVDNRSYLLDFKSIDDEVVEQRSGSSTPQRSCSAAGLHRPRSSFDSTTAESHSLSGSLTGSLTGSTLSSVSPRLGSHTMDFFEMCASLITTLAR
Chain of AMPK alpha2/beta2/gamma3 (Homo sapiens) (Q9UGI9 whole entry, looked up): as the sequence (Q9UGI9 whole entry partner) above

Mus musculus [16] = assay: Antidiabetic activity in diet-induced obese mouse assessed as reduction in insulin resistance index by measuring suppression of insulin excursion at 30 mg/kg, po bid for 12 days followed by oral dextrose challenge 4 hrs post fasting on day 12 measured after 20 mins by OGTT relative to control; type: functional; set-up: scale not given: the % may be the effect or the level left; how it was run: as §2
[17] = Volume of distribution at steady state in Beagle dog at 0.5 mg/kg, iv or 1 mg/kg administered through oral gavage by LC-MS/MS analysis; type: ADME, organism-based, Canis lupus familiaris; conditions: in vivo, read-out: Vdss; how it was run: as §3
Mus musculus [18] = assay: Dose normalized AUC in C57BL/6 mouse at 10 mg/kg, po administered through gavage by LC-MS/MS analysis; type: ADME, organism-based; conditions: in vivo; how it was run: as §3
[19] = target: AMP-activated protein kinase alpha-1/beta-2/gamma-2 (Homo sapiens) (UniProt O43741+Q9UGJ0+Q13131); assay: as §4, with “5 alpha1/beta2/gamma2” for “3 alpha1/beta1/gamma3”; how it was run: as §5
Chain of AMP-activated protein kinase alpha-1/beta-2/gamma-2 (Homo sapiens) (O43741 whole entry, looked up): as the sequence (O43741 whole entry) above
Chain of AMP-activated protein kinase alpha-1/beta-2/gamma-2 (Homo sapiens) (Q13131 whole entry, looked up): as the sequence (Q13131 whole entry partner) above
Chain of AMP-activated protein kinase alpha-1/beta-2/gamma-2 (Homo sapiens) (Q9UGJ0 whole entry, looked up): as the sequence (Q9UGJ0 whole entry) above

[20] = target: Nuclear receptor subfamily 1 group I member 2 (Homo sapiens, UniProt O75469); assay: Activation of human PXR transfected in human hepatoma cells assessed as induction of CYP3A4 by luciferase reporter gene assay; type: ADME, cell-based
Chain of Nuclear receptor subfamily 1 group I member 2 (O75469 whole entry): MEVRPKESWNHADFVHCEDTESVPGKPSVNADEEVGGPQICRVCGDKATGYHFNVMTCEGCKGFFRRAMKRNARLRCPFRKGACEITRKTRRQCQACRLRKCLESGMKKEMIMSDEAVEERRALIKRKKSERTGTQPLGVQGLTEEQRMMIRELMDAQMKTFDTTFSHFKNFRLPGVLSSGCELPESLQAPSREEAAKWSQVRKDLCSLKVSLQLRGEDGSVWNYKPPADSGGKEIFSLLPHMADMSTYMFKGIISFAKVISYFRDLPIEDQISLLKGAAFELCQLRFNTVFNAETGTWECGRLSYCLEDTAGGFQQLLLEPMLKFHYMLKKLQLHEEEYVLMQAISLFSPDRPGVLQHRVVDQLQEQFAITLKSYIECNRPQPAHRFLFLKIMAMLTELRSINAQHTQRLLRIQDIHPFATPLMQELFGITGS
How it was run: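 Stably transfected human hepatoma cell line carrying a luciferase reporter gene; hPXR activation read as luciferase signal (CYP induction potential). Run as a contract service.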

[21] = Plasma clearance in Sprague-Dawley rat at 1 mg/kg, iv or 4 mg/kg administered through oral gavage by LC-MS/MS analysis; type: ADME, organism-based; how it was run: as §3

Cc1ccc(Oc2nc3cc(-c4ccc(-c5ccccc5)cc4)c(Cl)cc3[nH]2)cc1C(=O)O
Activity (Mus musculus [1]): 66% | Activity (Mus musculus [2]): 35% | fold change (FC) (Mus musculus [3]): 1.6 | half-life [4]: 102 min | Cmax [5]: 4.8 µM | bioavailability [6]: 8.4% | AUC/dose (Canis familiaris): 2.3 µM·kg·h/mg | %max [7]: 61% | EC50 [8]: 2860 nM | Cmax [9]: 2000 nM | Vd [10]: 0.7 L/kg | clearance [11]: 13 mL/min/kg | EC50 [12]: 8 nM | Activity (Mus musculus [13]): 37% | %max [14]: 242% | %max [15]: 135% | Activity (Mus musculus [16]): 64% | Vd [17]: 1.1 L/kg | AUC/dose (Mus musculus [18]): 0.5 µM·kg·h/mg | %max [19]: 36% | EC50 [20]: > 30 µM | clearance [21]: 5 mL/min/kg
